Most compounds without a hit are left out; they make up all but 12% or so of the library.
Lmaj promast: reduces viability of Leishmania major promastigotes; resazurin fluorescence viability; inhibition, % at 10 µM; 9% of 200,000 active; AID 1063; in the data active = inhibition above about 50%;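 also: promastigotes grown with compound for 44 hours at 28 °C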
b-catenin transl: alters nuclear translocation of beta-catenin in HeLa cells; immunofluorescence imaging; nuclear translocation activity, % at 5 µM; 0.3% of 190,000 active;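 active = nuclear translocation activity above 50% at 5 µM, with a well cell count of 50 or more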;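 also: per-cell ratio of nuclear to cytoplasmic median beta-catenin stain intensity; plate controls were DMSO negative control for no effect and GSK-3 inhibitor IX positive control for full effect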
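Assay system: human HeLa cells, native beta-catenin; doses: 5 µM primary, 0.02–20 µM confirmation; incubation: compound treatment 24 h, 37°C, 5% CO2; technique: fluorescence imaging of beta-catenin antibody stain plus DAPI; measure: % activation, nuclear-to-cytoplasmic median beta-catenin signal ratio per cell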
CHOP inh: CHOP inhibition in unfolded protein response; CHO-K1 CHOP-promoter luciferase, tunicamycin-induced, 15-18 h; inhibition, % at 10 µM; 3.8% of 220,000 active;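 active = compounds that reduced the stress-induced luciferase reporter signal by more than about 70% of percent inhibition, limit read from the data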;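 also: 0% = tunicamycin plus vehicle and 100% = wells without tunicamycin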
Dynein transport: blocks dynein driven cargo transport along microtubules; 3617.4 mouse cells, GR-EGFP nuclear translocation imaging; test concentration mostly 20 µM; stimulated with dexamethasone, 1 µM; active compounds read low; z-score, hits read low; 0.47% of 220,000 active;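 active = plate z-score of nuclear minus cytoplasmic receptor signal below a set negative limit, without overly bright fluorescence or cell loss, cut at about -3.5 in these data, passing the limit was not always enough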;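 also: z-score of nuclear minus cytoplasmic ring GR-EGFP intensity difference per well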
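Buffer or medium: tetracycline-free induction medium containing charcoal-stripped FBS / Reagent: dexamethasone agonist, 1.0 µM final, for 30 min / Technique: automated 10x imaging of fixed Hoechst-stained cells / Times: induction 48 h, compound 1 h, agonist 30 min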
Autophagy mod: alters autophagy in cells. 0.98% of 190,000 active. calls only at 10 µM (by protocol). MEF GFP-LC3 puncta imaging; test concentration mostly 10 µM. AID 463193;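 active = percentage of spot-positive cells more than 3 SD above its plate mean, without a fluorescence outlier flag or 80% toxicity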;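 also: spot-positive cell cutoff set from DMSO-treated cells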
MT stabilizer: microtubule stabilizers in HeLa cells; HeLa tubulin immunostaining HCS, 24 h; share of cells brighter than vehicle mean+2SD; % tubulin-high responders, % at 10 µM; 0.83% of 200,000 active;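 active = plate Z-score above 3 for both tubulin-high and condensed-nucleus cell shares, with cell loss under 80%, at 10 µM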;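 also: anti alpha tubulin signal scored within the nucleus-defined area of each cell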
* = called active by the depositor.

Screening CCOC(=O)N1CCC(=NNc2nc3ccccc3s2)CC1 returned b-catenin transl -1, CHOP inh -5 and Dynein transport -0.013.
Screening C[n+]1nc(Nc2cccc(F)c2)sc1-c1ccc(C(=O)O)cc1 returned b-catenin transl 0, CHOP inh 20 and Dynein transport 0.36.
For COC(=O)c1ccc(COC(=O)c2ccc(N(C)C)cc2)cc1 the results were Lmaj promast -5, CHOP inh 80*, Dynein transport 0.25, Autophagy mod inactive and MT stabilizer 3.
CC(Oc1ccc(Cl)cc1Cl)C(=O)Nc1ccc2oc(-c3ccncc3)nc2c1 (centres undefined) was read as Lmaj promast 19, CHOP inh 74*, Dynein transport -1, Autophagy mod inactive and MT stabilizer 3.
For Cc1nn(CC(=O)Nc2ccc3c(c2)nc2n3CCN(C3CCCCC3)C2)c(=O)c2ccccc12 the results were Lmaj promast 72*, b-catenin transl 1, CHOP inh 65, Dynein transport -0.84, Autophagy mod inactive and MT stabilizer 4.
For COc1cc2c(cc1NC(=O)c1cc(-c3ccccn3)nc3ccccc13)oc1ccccc12 the results were Lmaj promast 4, b-catenin transl 0, CHOP inh 33, Dynein transport 0.56, Autophagy mod inactive and MT stabilizer 6.
`N#Cc1ccc(C23CC4(C2)[C@H](CN(Cc2ccc(C(F)(F)F)cc2)[C@@H]4c2ccccc2)C3c2ccc(Cl)nc2)cc1` (some centres undefined) gave b-catenin transl -2, CHOP inh 7 and Dynein transport -0.33.
`CCOC(=O)C1(Cc2cccc(OC)c2)CCN(Cc2ccc3c(c2)OCCO3)CC1` gave Lmaj promast 95*, b-catenin transl 0, CHOP inh 25, Dynein transport -0.51, Autophagy mod inactive and MT stabilizer 3.
COc1ccc(CN2C3CCCC2CC(NC(=O)/C=C/c2ccccc2)C3)cc1 (centres undefined) was read as Lmaj promast 87*, b-catenin transl 1, CHOP inh 0, Dynein transport -0.62, Autophagy mod active and MT stabilizer 2.
`CCOc1ccc(/C=N/Nc2cc(C)nc(N3CCOCC3)n2)cc1` gave b-catenin transl -1, CHOP inh -6 and Dynein transport 0.37.
For C/C(=N\Nc1ccc([N+](=O)[O-])cc1)c1ccc(C#N)cc1 the results were b-catenin transl 1, CHOP inh -13 and Dynein transport -1.9.
For O=C(N/N=C/c1cccs1)c1cc(C2CC2)nc2ccccc12 the results were Lmaj promast 20, b-catenin transl 61*, CHOP inh -24, Dynein transport 1.3, Autophagy mod inactive and MT stabilizer 17*.
`CCOC(=O)C1(Cc2ccccc2)CCCN(Cc2cnn(CC)c2)C1` (centres undefined) gave Lmaj promast 16, b-catenin transl -1, CHOP inh 19, Dynein transport -0.35, Autophagy mod inactive and MT stabilizer 3.
Screening Cc1csc(NC(=O)C(CC(C)C)NS(=O)(=O)c2ccc3c(c2)oc(=O)n3C)n1 (centres undefined) returned Lmaj promast -6, CHOP inh 97*, Dynein transport -0.034, Autophagy mod inactive and MT stabilizer 2.
`Cc1ccc(SC(C)C(=O)Nc2ccncc2)cc1` (centres undefined) gave Lmaj promast 93*, b-catenin transl 2, CHOP inh 42, Dynein transport -0.023, Autophagy mod inactive and MT stabilizer 1.
`Cc1cccc(-n2c(N)c(-c3nc4ccccc4n3C)c3nc4ccccc4nc32)c1` gave Lmaj promast 50, b-catenin transl -1, CHOP inh 49, Dynein transport 0.17, Autophagy mod active and MT stabilizer inactive.
For CC(=O)OC1COC(OC2C(O)C(C)OC(OC3C(OC4CCC5(C)C(CCC6(C)C5CC=C5C7CC(C)(C)CCC7(C(=O)O)CCC56C)C4(C)CO)OCC(O)C3O)C2O)C(O)C1OC(C)=O (centres undefined) the results were Lmaj promast -13, b-catenin transl -3, CHOP inh 92*, Dynein transport -5.3*, Autophagy mod inactive and MT stabilizer 2.
Screening CCn1cc(CNC(=O)/C=C/c2ccc([N+](=O)[O-])cc2)cn1 returned Lmaj promast -1, b-catenin transl -4, CHOP inh 3, Dynein transport 0.19, Autophagy mod inactive and MT stabilizer 4.
CCc1nnc(N/N=C/c2c(Cl)cccc2Cl)n1N was read as Lmaj promast 50*, b-catenin transl -2, CHOP inh -3, Dynein transport -0.061, Autophagy mod inactive and MT stabilizer 2.
CCOC(=O)c1ccc(N2CCCCC2)c(NS(=O)(=O)c2cccc(C(F)(F)F)c2)c1 was read as b-catenin transl 0, CHOP inh -1 and Dynein transport -0.26.
`O=C(COc1ccc(Br)cc1Cl)NC(=O)Nc1ccc2c(c1)OCCO2` gave Lmaj promast -4, b-catenin transl -3, CHOP inh -24, Dynein transport 1.4, Autophagy mod inactive and MT stabilizer 10.
For CN(C)c1ccc(N=Cc2ccco2)cc1 the results were Lmaj promast 71*, b-catenin transl -1, CHOP inh -23, Dynein transport -0.58, Autophagy mod inactive and MT stabilizer 5.
Screening Nc1nc(SCC(=O)N2CCCC2)[nH]c(=O)c1NC(=O)c1cccs1 returned b-catenin transl 0, CHOP inh 15 and Dynein transport -0.21.
For Cc1ccc(S(=O)(=O)NC2=C(N3CCN(Cc4ccccc4)CC3)C(=O)c3ccccc3C2=O)cc1 the results were Lmaj promast 97*, b-catenin transl -3, CHOP inh 31, Dynein transport 0.28, Autophagy mod inactive and MT stabilizer 1.
For COc1ccc(CCNC(=O)c2cc(C(=O)c3cc(C)ccc3O)cn(CCc3ccc(OC)cc3)c2=O)cc1 the results were Lmaj promast 96*, b-catenin transl 0, CHOP inh -36, Dynein transport -0.7, Autophagy mod inactive and MT stabilizer 2.
`Nc1c2c(nc3sc4c(c13)CCCC4)CCCCCC2` gave Lmaj promast 55*, b-catenin transl 2, CHOP inh 56, Dynein transport -0.81, Autophagy mod inactive and MT stabilizer 3.
`Cc1cc(OCC(=O)N2CCOCC2)c(C(C)C)cc1Cl` gave Lmaj promast 80*, CHOP inh 7, Dynein transport -0.58, Autophagy mod inactive and MT stabilizer 2.
For Cc1cc(C)n(-c2nc3c(c(=O)n(Cc4ccc(Cl)c(Cl)c4)c(=O)n3C)n2C)n1 the results were Lmaj promast -4, Dynein transport -0.41, Autophagy mod inactive and MT stabilizer 4.
